What was measured:
Pseudomonas aeruginosa [1] = assay: Antibacterial activity against Pseudomonas aeruginosa ATCC 9027 assessed as bacterial growth inhibition by CLSI protocol based serial microdilution method; assay type: functional
Enterococcus faecalis [2] = assay: Antibacterial activity against Enterococcus faecalis ATCC 51299 assessed as concentration required to inhibit visible growth by CLSI protocol based serial microdilution method; assay type: functional
Citrobacter freundii [3] = assay: Antibacterial activity against Citrobacter freundii ATCC 8090 assessed as bacterial growth inhibition by CLSI protocol based serial microdilution method; assay type: functional
Staphylococcus aureus [4] = assay: Antibacterial activity against methicillin-resistant Staphylococcus aureus CEMTC 707 assessed as bacterial growth inhibition by CLSI protocol based serial microdilution method; assay type: functional
Staphylococcus aureus [5] = assay: Antibacterial activity against methicillin-resistant Staphylococcus aureus CEMTC 1695 assessed as bacterial growth inhibition by CLSI protocol based serial microdilution method; assay type: functional
Staphylococcus aureus [6] = assay: Antibacterial activity against methicillin-resistant Staphylococcus aureus CEMTC 1732 assessed as concentration required to inhibit visible growth by CLSI protocol based serial microdilution method; assay type: functional
Staphylococcus aureus [7] = assay: Antibacterial activity against methicillin-resistant Staphylococcus aureus CEMTC 707 assessed as concentration required to inhibit visible growth by CLSI protocol based serial microdilution method; assay type: functional
Salmonella typhimurium [8] = assay: Antibacterial activity against Salmonella enterica ATCC 14028 assessed as bacterial growth inhibition by CLSI protocol based serial microdilution method; assay type: functional
Citrobacter freundii [9] = assay: Antibacterial activity against Citrobacter freundii ATCC 8090 assessed as concentration required to inhibit visible growth by CLSI protocol based serial microdilution method; assay type: functional
Proteus vulgaris [10] = assay: Antibacterial activity against Proteus vulgaris ATCC 6380 assessed as concentration required to inhibit visible growth by CLSI protocol based serial microdilution method; assay type: functional
Staphylococcus aureus [11] = assay: Antibacterial activity against methicillin-resistant Staphylococcus aureus CEMTC 1733 assessed as bacterial growth inhibition by CLSI protocol based serial microdilution method; assay type: functional
Staphylococcus aureus [12] = assay: Antibacterial activity against methicillin-resistant Staphylococcus aureus CEMTC 675 assessed as bacterial growth inhibition by CLSI protocol based serial microdilution method; assay type: functional
Proteus vulgaris [13] = assay: Antibacterial activity against Proteus vulgaris ATCC 6380 assessed as bacterial growth inhibition by CLSI protocol based serial microdilution method; assay type: functional
Staphylococcus aureus [14] = assay: Antibacterial activity against methicillin-resistant Staphylococcus aureus CEMTC 1733 assessed as concentration required to inhibit visible growth by CLSI protocol based serial microdilution method; assay type: functional
Escherichia coli [15] = assay: Antibacterial activity against Escherichia coli ATCC 25922 assessed as bacterial growth inhibition by CLSI protocol based serial microdilution method; assay type: functional
Staphylococcus aureus [16] = assay: Antibacterial activity against methicillin-resistant Staphylococcus aureus CEMTC 675 assessed as concentration required to inhibit visible growth by CLSI protocol based serial microdilution method; assay type: functional
Staphylococcus aureus [17] = assay: Antibacterial activity against […] Staphylococcus aureus ATCC 25923 assessed as concentration required to inhibit visible growth by CLSI protocol based serial microdilution method; assay type: functional
Staphylococcus aureus [18] = assay: Antibacterial activity against methicillin-resistant Staphylococcus aureus CEMTC 1850 assessed as concentration required to inhibit visible growth by CLSI protocol based serial microdilution method; assay type: functional
Staphylococcus aureus [19] = assay: Antibacterial activity against […] Staphylococcus aureus ATCC 25923 assessed as bacterial growth inhibition by CLSI protocol based serial microdilution method; assay type: functional
Staphylococcus aureus [20] = assay: Antibacterial activity against methicillin-resistant Staphylococcus aureus CEMTC 1732 assessed as bacterial growth inhibition by CLSI protocol based serial microdilution method; assay type: functional
Salmonella typhimurium [21] = assay: Antibacterial activity against Salmonella enterica ATCC 14028 assessed as concentration required to inhibit visible growth by CLSI protocol based serial microdilution method; assay type: functional
Enterococcus faecalis [22] = assay: Antibacterial activity against Enterococcus faecalis ATCC 51299 assessed as bacterial growth inhibition by CLSI protocol based serial microdilution method; assay type: functional
Pseudomonas aeruginosa [23] = assay: Antibacterial activity against Pseudomonas aeruginosa ATCC 9027 assessed as concentration required to inhibit visible growth by CLSI protocol based serial microdilution method; assay type: functional
Escherichia coli [24] = assay: Antibacterial activity against Escherichia coli ATCC 25922 assessed as concentration required to inhibit visible growth by CLSI protocol based serial microdilution method; assay type: functional
Staphylococcus aureus [25] = assay: Antibacterial activity against methicillin-resistant Staphylococcus aureus CEMTC 1850 assessed as bacterial growth inhibition by CLSI protocol based serial microdilution method; assay type: functional
Staphylococcus aureus [26] = assay: Antibacterial activity against methicillin-resistant Staphylococcus aureus CEMTC 1695 assessed as concentration required to inhibit visible growth by CLSI protocol based serial microdilution method; assay type: functional
Influenza A virus = assay: Antiviral activity against Influenza A virus (A/Puerto Rico/8/34 (H1N1) infected in MDCK cells assessed as decrease in viral titer preincubated for 1 hr followed by viral infection and cultivated for 48 hrs followed by supernatant transferred to chicken erythrocyte for 1 hr followed by measuring ability to cause positive hemagglutination; assay type: functional, organism-based; details: A/Puerto Rico/8/1934(H1N1)
Summary of the method: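 MDCK monolayers in MEM were pre-incubated with compound for 1 h at 37 °C, then infected with 10-fold virus dilutions (10⁻¹–10⁻⁶) and held 48 h at 37 °C, 5% CO₂. Supernatant was mixed with an equal volume of 1% chicken erythrocytes, 60 min at room temperature. Titre was taken from the highest dilution giving full agglutination (log₁₀ EID₅₀). Triplicate per concentration.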

[27] = Cytotoxicity against HEK293T cells assessed as reduction in cell viability measured after 24 hrs by MTT assay; assay type: cell-based, HEK-293T; details: human
Summary of the method: (§1)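 HEK293T or MCF-7 cells in IMDM with 10% FBS, seeded at 20,000 per well and grown overnight. Compounds at […] in fresh medium for 24 h at 37 °C, 5% CO₂. MTT then added for 4 h, precipitate dissolved overnight in SDS-HCl, absorbance read at 570 nm. Viability expressed relative to untreated cells, giving CC₅₀. Duplicate wells, at least two independent repeats.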

[28] = Cytotoxicity against MDCK cells assessed as cell death incubated for 48 hrs by MTT assay; assay type: cell-based, Canis lupus familiaris; details: dog
[29] = Selectivity index, ratio of CC50 for HEK293T cells assessed as reduction in cell viability measured after 24 hrs by MTT assay to MIC for Pseudomonas aeruginosa ATCC 9027 assessed as bacterial growth inhibition by CLSI protocol based serial microdilution method; assay type: toxicity; details: human, read-out: Selectivity Index
[30] = Selectivity index, ratio of CC50 for HEK293T cells assessed as reduction in cell viability measured after 24 hrs by MTT assay to MIC for Candida albicans CEMTC 34 assessed as bacterial growth inhibition by CLSI protocol based serial microdilution method; assay type: toxicity; details: human, read-out: Selectivity Index
Summary of the method: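 SI = CC₅₀ (HEK293T) / MIC. HEK293T cells were seeded at 20,000/well overnight, then exposed to 10–250 µg/mL in IMDM with 10% FBS for 24 h. MTT was added for 4 h, solubilised with SDS-HCl, and read at 570 nm; duplicates, ≥2 independent runs. MIC came from two-fold dilutions in Sabouraud dextrose broth at ~5 × 10⁵ CFU/mL, 37 °C with shaking, read at 595 nm, in duplicate.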

[31] = Selectivity index, ratio of CC50 for MDCK cells to EC50 for Influenza A virus (A/Puerto Rico/8/34 (H1N1)) infected in MDCK cells; assay type: toxicity, cell-based; details: dog, read-out: Ratio CC50/EC50
Summary of the method: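 Ratio of CC₅₀ to EC₅₀, both in MDCK cells, with cytotoxicity run in parallel with the antiviral assay. EC₅₀ is the concentration halving virus production (0.3 log₁₀ EID₅₀ titre drop). It was obtained after 1 h compound pre-incubation, infection, 48 h at 37 °C, and hemagglutination read-out with 1% chicken erythrocytes.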

[32] = Selectivity index, ratio of CC50 for HEK293T cells assessed as reduction in cell viability measured after 24 hrs by MTT assay to MIC for Citrobacter freundii ATCC 8090 assessed as bacterial growth inhibition by CLSI protocol based serial microdilution method; assay type: toxicity; details: human, read-out: Selectivity Index
Candida albicans [33] = assay: Antifungal activity against Candida albicans CEMTC 34 assessed as concentration required to inhibit visible growth by CLSI protocol based serial microdilution method; assay type: functional
Summary of the method: (§2)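 Candida albicans grown in Sabouraud dextrose broth with two-fold serial compound dilutions from water stocks; final inoculum about 5 × 10⁵ CFU/mL. Incubated at 37 °C with orbital shaking (580 rpm). MIC is the lowest concentration preventing growth, by absorbance at 595 nm. MFC is the lowest concentration with no visible growth. Duplicates in two separate experiments.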

[34] = Selectivity index, ratio of CC50 for HEK293T cells assessed as reduction in cell viability measured after 24 hrs by MTT assay to MIC for Escherichia coli ATCC 25922 assessed as bacterial growth inhibition by CLSI protocol based serial microdilution method; assay type: toxicity; details: human, read-out: Selectivity Index
[35] = Cytotoxicity against human MCF7 cells assessed as reduction in cell viability measured after 24 hrs by MTT assay; assay type: cell-based; summary of the method: as §1
[36] = Selectivity index, ratio of CC50 for HEK293T cells assessed as reduction in cell viability measured after 24 hrs by MTT assay to MIC for Enterococcus faecalis ATCC 51299 assessed as bacterial growth inhibition by CLSI protocol based serial microdilution method; assay type: toxicity; details: human, read-out: Selectivity Index
[37] = Selectivity index, ratio of CC50 for HEK293T cells assessed as reduction in cell viability measured after 24 hrs by MTT assay to MIC for Proteus vulgaris ATCC 6380 assessed as bacterial growth inhibition by CLSI protocol based serial microdilution method; assay type: toxicity; details: human, read-out: Selectivity Index
[38] = Selectivity index, ratio of CC50 for HEK293T cells assessed as reduction in cell viability measured after 24 hrs by MTT assay to MIC for Salmonella enterica ATCC 14028 assessed as bacterial growth inhibition by CLSI protocol based serial microdilution method; assay type: toxicity; details: human, read-out: Selectivity Index
Candida albicans [39] = assay: Antifungal activity against Candida albicans CEMTC 34 assessed as fungal growth inhibition by CLSI protocol based serial microdilution method; assay type: functional; summary of the method: as §2
[40] = Selectivity index, ratio of CC50 for HEK293T cells assessed as reduction in cell viability measured after 24 hrs by MTT assay to MIC for Staphylococcus aureus ATCC 25923 assessed as bacterial growth inhibition by CLSI protocol based serial microdilution method; assay type: toxicity; details: human, read-out: Selectivity Index
[41] = Salmonella enterica subsp. enterica serovar Typhimurium

Work on GENTAMICIN yielded an MIC (Pseudomonas aeruginosa [1]) greater than 400 µg/mL, an MBC (Enterococcus faecalis [2]) of 100 µg/mL and an MIC (Citrobacter freundii [3]) of 0.4 µg/mL. It also gave an MIC (Staphylococcus aureus [4]) of 1 µg/mL, an MIC (Staphylococcus aureus [5]) greater than 100 µg/mL and an MBC (Staphylococcus aureus [6]) greater than 100 µg/mL. It also gave an MBC (Staphylococcus aureus [7]) of 1 µg/mL, an MIC (Salmonella typhimurium [8]; [41]) of 0.8 µg/mL and an MBC (Citrobacter freundii [9]) of 0.8 µg/mL. For the same compound, the MBC (Proteus vulgaris [10]) was 1.6 µg/mL, the MIC (Staphylococcus aureus [11]) was 1 µg/mL and the MIC (Staphylococcus aureus [12]) was greater than 100 µg/mL. The MIC (Proteus vulgaris [13]) was 0.8 µg/mL, the MBC (Staphylococcus aureus [14]) was 1 µg/mL and the MIC (Escherichia coli [15]) was 50 µg/mL. For the same compound, the MBC (Staphylococcus aureus [16]) was greater than 100 µg/mL, the MBC (Staphylococcus aureus [17]) was 100 µg/mL and the MBC (Staphylococcus aureus [18]) was greater than 100 µg/mL. It also gave an MIC (Staphylococcus aureus [19]) of 50 µg/mL, an MIC (Staphylococcus aureus [20]) greater than 100 µg/mL and an MBC (Salmonella typhimurium [21]; [41]) of 1.6 µg/mL. The MIC (Enterococcus faecalis [22]) was 50 µg/mL, the MBC (Pseudomonas aeruginosa [23]) was greater than 400 µg/mL and the MBC (Escherichia coli [24]) was 100 µg/mL. The MIC (Staphylococcus aureus [25]) was 10 µg/mL and the MBC (Staphylococcus aureus [26]) was greater than 100 µg/mL.
Compound CCCCCCCCCCCC[N+]12CC[N+](CCCCC[N+]34CC[N+](CCCCCCCCCCCC)(CC3)CC4)(CC1)CC2 has an MIC (Pseudomonas aeruginosa [1]) of 3.1 µg/mL, an EC50 (Influenza A virus) of 2.4 µg/mL and a CC50 at 24 h [27] of 7.5 µg/mL. The MBC (Enterococcus faecalis [2]) was 1.6 µg/mL, the MIC (Citrobacter freundii [3]) was 1.6 µg/mL and the CC50 at 48 h [28] was 9.7 µg/mL. The MIC (Salmonella typhimurium [8]) was 1.6 µg/mL, the MBC (Citrobacter freundii [9]) was 3.1 µg/mL and the selectivity ratio at 24 h [29] was 2. The MBC (Proteus vulgaris [10]) was greater than 100 µg/mL, the selectivity ratio at 24 h [30] was 1 and the selectivity ratio [31] was 4. It also gave an MIC (Proteus vulgaris [13]) greater than 100 µg/mL, a selectivity ratio at 24 h [32] of 5 and an MFC (Candida albicans [33]) of 12.5 µg/mL. The MIC (Escherichia coli [15]) was 1.6 µg/mL, the selectivity ratio at 24 h [34] was 5 and the CC50 at 24 h [35] was 7 µg/mL. The selectivity ratio at 24 h [36] was 5, the selectivity ratio at 24 h [37] was less than 1 and the MBC (Staphylococcus aureus [17]) was 1.2 µg/mL. For the same compound, the MIC (Staphylococcus aureus [19]) was 0.6 µg/mL, the selectivity ratio at 24 h [38] was 5 and the MBC (Salmonella typhimurium [21]) was 3.1 µg/mL. For the same compound, the MIC (Enterococcus faecalis [22]) was 1.6 µg/mL, the MBC (Pseudomonas aeruginosa [23]) was 6.3 µg/mL and the MIC (Candida albicans [39]) was 6.3 µg/mL. For the same compound, the MBC (Escherichia coli [24]) was 3.1 µg/mL and the selectivity ratio at 24 h [40] was 13.

Reference: ChEMBL document CHEMBL4715780, “Biological evaluation of tetracationic compounds based on two 1,4-diazabicyclo[2.2.2]octane moieties connected by different linkers” (Bioorg Med Chem, 2016)
